From ChEMBL document CHEMBL4706553, “Discovery of potent small molecule PROTACs targeting mutant EGFR” (Eur J Med Chem, 2020) come the findings set out here.

Activity calls are given as the source filed them. Some results are limits rather than exact numbers.

Assay [1] has as its system A-431. Briefly: Antiproliferative activity against human A431 cells expressing wild type EGFR assessed as cell growth inhibition measured after 72 hrs by MTT assay. The format is functional, cell-based. To be noted: A-431, 72 h. The gist of the method:
(§1)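 Cells were seeded at 3000–8000/well and allowed 24 h, then exposed to serial compound concentrations for 72 h. MTT (5 mg/mL stock in PBS) was added for 4 h, supernatant removed and DMSO added. IC50, defined as 50% growth inhibition, was derived by nonlinear regression (log inhibitor vs response).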
Background: Tetrazolium dyes change colour on reduction, which living cells bring about.

In assay [2] the test system is von Hippel-Lindau disease tumor suppressor/Epidermal growth factor receptor (Homo sapiens), P00533+P40337 [L858R,T790M]. Briefly: Protac activity at VHL/EGFR L858R/T790M mutant in human H1975 cells assessed as induction of degradation of EGFR at 333 nM incubated for 48 hrs measured after compound wash-out for 48 hrs by Western blot analysis. The format is cell-based. To be noted: NCI-H1975. The method in brief: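 H1975 cells (RPMI-1640, 10% heat-inactivated FBS) exposed to 333 nM for 48 h. Medium then replaced with compound-free medium, and lysates collected at the stated times. EGFR read by Western blot; n = 2.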
In general terms: Immunoblotting shows a protein as a band on a membrane.

The test system of assay [3] is HepG2. Put plainly: Antiproliferative activity against human HepG2 cells expressing VEGFR2 assessed as cell growth inhibition measured after 72 hrs by MTT assay. The following applies: HepG2, 72 h. It is filed as functional, cell-based. The method in brief: as §1
Assay [4] concerns von Hippel-Lindau disease tumor suppressor/Epidermal growth factor receptor (Homo sapiens), P00533+P40337 [L858R,T790M]. Put plainly: Protac activity at VHL/EGFR L858R/T790M mutant in human H1975 cells assessed as maximal induction of degradation of EGFR incubated for 48 hrs by Western blot analysis relative to control. It is filed as cell-based. The following applies: NCI-H1975. The method in brief: (§2)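 H1975 cells exposed to the stated concentrations for 48 h. EGFR by Western blot; n = 3. DC₅₀ by nonlinear regression, log(inhibitor) vs response.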

Assay [5] relates to von Hippel-Lindau disease tumor suppressor/Epidermal growth factor receptor (Homo sapiens), P00533+P40337 [UNDEFINED MUTATION]. Briefly: Protac activity at VHL/EGFR del19 mutant in human HCC827 cells assessed as maximal induction of EGFR degradation at 33 nM measured after 48 hrs by Western blot analysis. The format is cell-based. The gist of the method: (§3)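 HCC827 cells seeded at 0.5–1 × 10⁶ per well, then treated at the stated concentrations for 48 h. EGFR by Western blot; n = 3. DC₅₀ (concentration giving 50% EGFR loss) by nonlinear regression, log(inhibitor) vs response.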

For assay [6] the test system is unchanged. Put plainly: Protac activity at VHL/EGFR del19 mutant in human HCC827 cells assessed as induction of EGFR degradation at 33 nM by Western blot analysis. It is filed as cell-based. To be noted: time 12-72 hrs, TDE = time-dependent effect. The gist of the method: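 Time course in HCC827 cells at 33 nM, with protein harvested at each stated time point. EGFR^del19 detected by Western blot.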

Assay [7] concerns the target von Hippel-Lindau disease tumor suppressor/Epidermal growth factor receptor (Homo sapiens, UniProt P00533+P40337, T790M/L858R). Put plainly: Protac activity at VHL/EGFR L858R/T790M mutant in human H1975 cells assessed as induction of degradation of EGFR incubated for 48 hrs by Western blot analysis. The format is cell-based. The following applies: nci-h1975. The method in brief:
as §2

Assay [8] concerns the target von Hippel-Lindau disease tumor suppressor/Epidermal growth factor receptor (Homo sapiens, UniProt P00533+P40337). Put plainly: Protac activity at VHL/EGFR del19 mutant in human HCC827 cells assessed as induction of EGFR degradation measured after 48 hrs by Western blot analysis. It is filed as cell-based. The method in brief: as §3
Assay [9] concerns HCC827. Briefly: Antiproliferative activity against human HCC827 cells expressing EGFR del19 mutant assessed as cell growth inhibition measured after 72 hrs by MTT assay. The format is functional, cell-based. To be noted: HCC827, 72 h. The gist of the method:
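HCC827 cells were kept in RPMI-1640 with 10% heat-inactivated FBS, 1% sodium pyruvate, 1% glutamine and 1% penicillin-streptomycin at 37 °C and 5% CO₂, seeded at 3000–8000/well and rested 24 h. Compounds were applied as a concentration series for 72 h. MTT (5 mg/mL stock in PBS) was given for 4 h, then medium was removed and DMSO added. IC50 came from nonlinear regression (log inhibitor vs response).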

The subject of assay [10] is von Hippel-Lindau disease tumor suppressor/Epidermal growth factor receptor (Homo sapiens), P00533+P40337 [UNDEFINED MUTATION]. Put plainly: Protac activity at VHL/EGFR del19 mutant in human HCC827 cells assessed as induction of EGFR degradation at 33 nM measured after 24 hrs by Western blot analysis. The format is cell-based. The gist of the method:
(§4)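 HCC827 cells seeded at 0.5–1 × 10⁶ per well, grown 24 h, then treated at the stated concentrations for 24 h. EGFR^del19 level by Western blot with anti-EGFR antibody and β-actin loading control.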

Assay [11] has the same test system. Put plainly: Protac activity at VHL/EGFR del19 mutant in human HCC827 cells assessed as induction of EGFR degradation at 33 nM incubated for 24 hrs measured following drug wash-out for 24 hrs by Western blot analysis. The format is cell-based. The method in brief:
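HCC827 cells (RPMI-1640, 10% heat-inactivated FBS, 1% sodium pyruvate, 1% glutamine, 37 °C, 5% CO₂) treated at 33 nM for 24 h. Medium then replaced with compound-free medium, and protein harvested at the stated times. EGFR read by Western blot; n = 2.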

Assay [12] shares this test system. Briefly: Protac activity at VHL/EGFR del19 mutant in human HCC827 cells assessed as induction of EGFR degradation at 333 nM measured after 24 hrs by Western blot analysis. The format is cell-based. The gist of the method:
as §4

For assay [13], the system named is NCI-H1975. Put plainly: Antiproliferative activity against human H1975 cells expressing EGFR L858R/T790M mutant assessed as cell growth inhibition measured after 72 hrs by MTT assay. It is filed as functional, cell-based. The following applies: NCI-H1975, 72 h. The gist of the method:
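MTT assay on H1975 cells grown in RPMI-1640 with 10% heat-inactivated FBS and 1% penicillin-streptomycin at 37 °C and 5% CO₂. Cells were seeded at 3000–8000 per well and left 24 h, then exposed to a concentration series for 72 h. MTT (5 mg/mL stock in PBS) was added for 4 h, supernatant removed and formazan dissolved in DMSO. IC50 was fitted by nonlinear regression (log inhibitor vs response).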

The test system of assay [14] is von Hippel-Lindau disease tumor suppressor/Epidermal growth factor receptor (Homo sapiens), P00533+P40337 [UNDEFINED MUTATION]. Put plainly: Protac activity at VHL/EGFR del19 mutant in human HCC827 cells assessed as induction of EGFR degradation at 33 to 333 nM measured after 24 hrs by Western blot analysis. The format is cell-based. The following applies: dose 33-333 nM. The gist of the method: as §4

Assay [15] relates to Protein cereblon/Epidermal growth factor receptor (Homo sapiens), P00533+Q96SW2 [UNDEFINED MUTATION]. Briefly: Protac activity at CRBN/EGFR del19 mutant in human HCC827 cells assessed as induction of EGFR degradation at 333 nM measured after 24 hrs by Western blot analysis. It is filed as cell-based. The method in brief:
as §4

Assay [16] has the same test system. Put plainly: Protac activity at CRBN/EGFR del19 mutant in human HCC827 cells assessed as induction of EGFR degradation at 33 nM measured after 24 hrs by Western blot analysis. It is filed as cell-based. The gist of the method:
as §4

The subject of assay [17] is von Hippel-Lindau disease tumor suppressor/Epidermal growth factor receptor (Homo sapiens), P00533+P40337 [UNDEFINED MUTATION]. Briefly: Protac activity at VHL/EGFR del19 mutant in human HCC827 cells assessed as induction of EGFR degradation at 1 to 33 nM incubated for 24 hrs by Western blot analysis. It is filed as cell-based. The following applies: dose 1-33 nM. The gist of the method:
as §4

Assay [18] relates to von Hippel-Lindau disease tumor suppressor/Epidermal growth factor receptor (Homo sapiens), P00533+P40337 [L858R,T790M]. Put plainly: Protac activity at VHL/EGFR L858R/T790M mutant in human H1975 cells assessed as induction of degradation of EGFR at 0.33 to 1 uM incubated for 24 hrs by Western blot analysis. It is filed as cell-based. To be noted: NCI-H1975, dose 0.33-1 µM. The method in brief: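 H1975 cells, after 24 h seeding, treated at the stated concentrations for 24 h. EGFR by Western blot with β-actin loading control.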

As usually defined, the IC50 is the concentration needed to halve the response being measured. A word on the DC50: it is the midpoint of the concentration-degradation curve. As for `Cc1ncsc1-c1ccc(CNC(=O)[C@@H]2C[C@@H](O)CN2C(=O)[C@@H](NC(=O)CCCCCCCN2CCN(c3ccc(Nc4ncc5nc(Nc6ccccc6)n(C6CCCC6)c5n4)cc3)CC2)C(C)(C)C)cc1`, the IC50 in assay [1] was 330 nM; in [3], over 5000 nM; in [9] it was 0.76 nM; in assay [13], 970 nM. Further, the result in [2], in assay [10] and in assay [11] was Active. Moreover, the Emax was 80.3% in assay [4] and 74.8% in [5]. Besides, the Activity entry in assay [6] is “Tde”. Besides, the DC50 came to 151 nM in [7] and 3.54 nM in assay [8]. Moreover, the result in [12] was inactive.
`Cc1ncsc1-c1ccc(CNC(=O)[C@@H]2C[C@@H](O)CN2C(=O)[C@@H](NCCOCCOCCOCCOCCN2CCN(c3ccc(Nc4ncc5nc(Nc6ccccc6)n(C6CCCC6)c5n4)cc3)CC2)C(C)(C)C)cc1`: the IC50 in assay [3] is over 5000 nM; in assay [9] it was 62 nM; in assay [13], 2890 nM. The result in [14] was inactive.
Take `O=C1CCC(N2Cc3c(NC(=O)CCCCCCN4CCN(c5ccc(Nc6ncc7nc(Nc8ccccc8)n(C8CCCC8)c7n6)cc5)CC4)cccc3C2=O)C(=O)N1` (stereo not given): the result in [15] was inactive. In addition, the 50% inhibitory concentration (IC50) was 220 nM in [1], over 5000 nM in [3], 1.41 nM in assay [9] and 9300 nM in assay [13]. Further, the outcome in [16] was Active.
On to `Cc1ncsc1-c1ccc(CNC(=O)[C@@H]2C[C@@H](O)CN2C(=O)[C@@H](NCCOCCOCCOCCN2CCN(c3ccc(Nc4ncc5nc(Nc6ccccc6)n(C6CCCC6)c5n4)cc3)CC2)C(C)(C)C)cc1`, for which the results for the concentration for half-maximal inhibition (IC50) in [3], in assay [9] and in [13] were over 5000 nM, 54.4 nM and 2100 nM, respectively. Further, the result in assay [14] was inactive.
As to `CN(CCOCCOCCOCCOCCN1CCN(c2ccc(Nc3ncc4nc(Nc5ccccc5)n(C5CCCC5)c4n3)cc2)CC1)CC(=O)Nc1cccc2c1CN(C1CCC(=O)NC1=O)C2=O` (stereo not given), the outcome in assay [15] was inactive. Also, the IC50 in [1] is 2720 nM; in assay [3] it was over 5000 nM; in [9], 2.83 nM; in [13] it was 3340 nM. Further, in [16], the outcome was Active.
Turning to `Cc1ncsc1-c1ccc(CNC(=O)[C@@H]2C[C@@H](O)CN2C(=O)[C@@H](NCCOCCOCCN2CCN(c3ccc(Nc4ncc5nc(Nc6ccccc6)n(C6CCCC6)c5n4)cc3)CC2)C(C)(C)C)cc1`, the IC50 in assay [3] was over 5000 nM; in assay [9] it was 53.5 nM; in assay [13], 1100 nM. Besides, the result in assay [14] was inactive.
Consider `CN1CCN(c2ccc(Nc3ncc4nc(Nc5ccccc5)n(C5CCCC5)c4n3)cc2)CC1`, for which the IC50 in assay [1] was 163 nM; in [3], over 5000 nM; in assay [9] it was 0.82 nM; in [13] it was 430 nM.
Turning to `CN(CCOCCOCCN1CCN(c2ccc(Nc3ncc4nc(Nc5ccccc5)n(C5CCCC5)c4n3)cc2)CC1)CC(=O)Nc1cccc2c1CN(C1CCC(=O)NC1=O)C2=O` (stereo not given), the outcome in assay [15] was inactive. For the same molecule, the IC50 in [1] was 2670 nM; in assay [3] it was over 5000 nM; in [9] it was 1.39 nM; in [13], 1210 nM. Further, the result in assay [16] was Active.
Take `O=C1CCC(N2Cc3c(NC(=O)CCCCCCCN4CCN(c5ccc(Nc6ncc7nc(Nc8ccccc8)n(C8CCCC8)c7n6)cc5)CC4)cccc3C2=O)C(=O)N1` (stereo not given): the outcome in assay [15] was inactive. The IC50 in assay [1] was 240 nM; in assay [3] it was over 5000 nM; in assay [9], 2.61 nM; in assay [13] it was 3780 nM. The result in assay [16] was Active.
As to `C=CC(=O)Nc1cc(Nc2nccc(-c3cn(C)c4ccccc34)n2)c(OC)cc1N(C)CCN(C)C` [OSIMERTINIB], the IC50 in assay [1] was […]; in assay [9], 0.97 nM; in assay [13], […].
Turning to `Cc1ncsc1-c1ccc(CNC(=O)[C@@H]2C[C@H](O)CN2C(=O)[C@@H](NC(=O)CCCCCCN2CCN(c3ccc(Nc4ncc5nc(Nc6ccccc6)n(C6CCCC6)c5n4)cc3)CC2)C(C)(C)C)cc1`, the outcome in [17] and in assay [18] was inactive. In addition, the half-inhibitory concentration (IC50) in assay [9] is 15.8 nM; in [13] it was over 10000 nM.
